# Source: PubChem
# Sampled rows, rich in hits. Any-hit rate of the full collection: about 1.2%.
# TRPN1 ag: zebrafish TRPN1 channel agonists, primary screen, cell-based, HEK293, calcium fluorescence; actives 0.18% (n = 220,000); activation, % at 3 µM; transient receptor potential cation channel N1 (TRPN1/NompC), Danio rerio; HEK293 zebrafish TRPN1-YFP, Fluo-8 calcium fluorescence; 100% = response to 87 µM carbachol;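 active = activation above its plate's cutoff, the mean activation of test wells on that plate plus 3 SD, cut at about 19% in these data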;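 note: 0% = DMSO alone and 100% = 87 µM carbachol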
#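 Material – zebrafish TRPN1-YFP in HEK293 cells · Doses – 3 µM single point · Schedule – dye 1 h 37 °C plus 30 min RT · Signal – Fluo-8 calcium fluorescence, excitation 470-495 nm, emission 515-575 nm · Read-out – % activation versus carbachol response · Control set – carbachol high, DMSO low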
# CRFR2-BP ag: agonists of CRF-BP/CRF-R2 complex, primary screen, cell-based, HEK293, calcium dye fluorescence, uHTS; activation, % at 13.2 µM; actives 0.46% (n = 350,000); calcium dye fluorescence (FLIPR); percent of saturating CRF peptide response; CRF-binding protein / CRF receptor 2 complex (human);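 active = activation of at least 50%, plus an integration ratio under a set limit after plate pattern correction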;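 note: plate controls were neutral control wells without compound for no effect and CRF at EC100 for full effect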
# CRFR2-BP antag: antagonists of CRF-BP/CRF-R2 complex, primary screen, cell-based, HEK293, calcium dye fluorescence, uHTS | CRF-induced calcium fluorescence | inhibition, % at 11.8 µM | actives 0.59% (n = 350,000) | AID 588475, 2011;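 active = inhibition of the ligand-induced calcium signal above about 50% at the single tested concentration, limit read from the data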
# TRPML3 ag: human TRPML3 channel agonists, primary screen, cell-based, HEK293 TRPML3-YFP, Fluo-8 calcium fluorescence, 3 µM | 100% = the carbachol control signal | activation, % at 3 µM | actives 0.29% (n = 220,000);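 active = activation above its plate's cutoff, the mean activation of the plate's test wells plus 3 SD, cut at about 12% in these data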;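 note: 0% = DMSO only wells and 100% = carbachol wells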
# Target sequence (Q8TDD5 whole entry, looked up): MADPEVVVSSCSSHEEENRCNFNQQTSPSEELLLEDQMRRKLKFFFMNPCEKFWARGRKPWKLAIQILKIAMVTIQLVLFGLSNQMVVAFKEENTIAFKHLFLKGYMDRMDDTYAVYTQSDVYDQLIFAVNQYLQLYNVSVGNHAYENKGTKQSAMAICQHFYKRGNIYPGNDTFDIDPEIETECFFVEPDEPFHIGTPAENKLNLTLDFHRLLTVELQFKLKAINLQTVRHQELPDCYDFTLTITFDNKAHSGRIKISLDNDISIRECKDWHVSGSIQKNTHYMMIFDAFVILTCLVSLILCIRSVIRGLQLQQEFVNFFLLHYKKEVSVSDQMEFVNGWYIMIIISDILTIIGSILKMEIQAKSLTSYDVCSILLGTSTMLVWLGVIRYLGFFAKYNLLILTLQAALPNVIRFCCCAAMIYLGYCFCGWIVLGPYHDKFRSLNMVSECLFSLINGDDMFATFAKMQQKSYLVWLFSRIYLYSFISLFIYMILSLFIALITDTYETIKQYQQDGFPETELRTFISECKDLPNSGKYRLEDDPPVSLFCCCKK
#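 Material: HEK293 cells stably carrying human TRPML3-YFP; compound dosing: single dose, 3 µM final nominal compound, 0.3% DMSO final; incubation: 1-h 37 °C dye load, 5-s basal, 120-s post-compound reads; technique: Fluo-8 intracellular calcium fluorescence, excitation 470-495 nm, emission 515-575 nm; read-out basis: percent activation from peak-to-basal fluorescence ratio, scaled between DMSO and carbachol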
# TRPN1 counter: zebrafish TRPN1 channel agonists, counter-screen for TRPML3 agonist project, cell-based, HEK293 TRPN1-YFP, Fluo-8 calcium. actives 10% (n = 310). shares compounds with TRPML3 ag. AID 1525, 2009. Fluo-8 calcium fluorescence; scaled: carbachol wells 100%, DMSO wells 0%. activation, % at 3 µM;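 active = mean activation over replicates above a set limit taken from the earlier TRPN1 channel primary screen, cut at about 19% in these data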;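 note: 100% = carbachol and 0% = 0.3% DMSO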
# TRPML3 ag conf: human TRPML3 channel agonists, confirmation, cell-based, HEK293 TRPML3-YFP, Fluo-8 calcium, triplicate. shares compounds with TRPML3 ag. Fluo-8 calcium fluorescence; 100% set by carbachol, 0% by DMSO. activation, % at 3 µM. actives 80% (n = 310);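 active = activation above a set limit derived from the earlier primary screen, cut at about 12% in these data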
# * = called active by the depositor; nt = no result shown.
SMILES,TRPN1 ag,CRFR2-BP ag,CRFR2-BP antag,TRPML3 ag,TRPN1 counter,TRPML3 ag conf
CN(CCOc1ccc(Cl)cc1)c1ccc(S(=O)(=O)N2CCCCC2)cn1,0.8,2.7,-2.0,44.6*,0.0,46.7*
CC(=O)Nc1ccc(N/C(N)=N/c2nc(C)cc(C)n2)cc1,1.1,-1.8,-5.5,0.7,nt,nt
Cc1cc(C(C)c2ccccc2)c(O)c(CN2CCOCC2)c1C (stereo not given),0.2,-0.5,-31.4,15.7*,-2.5,33.2*
Cc1sc(NC(=O)C2C3CCC(C3)C2C(=O)O)c(C(N)=O)c1-c1ccc(C(C)(C)C)cc1 (stereo not given),0.8,0.1,19.1,18.1*,0.8,-0.4
O=S(=O)(Nc1ccccc1N1CCCCC1)c1ccc(F)cc1F,-3.2,0.3,2.8,15.8*,-3.3,10.8
COc1cccc(CNC(=O)c2cc3c(C)nc4ccccc4c3o2)c1,3.6,-5.8,-16.6,0.1,nt,nt
COc1cc2oc3ccccc3c2cc1N(CC(=O)N(C)C)S(=O)(=O)c1ccc(C)cc1,-1.3,1.4,7.5,0.8,nt,nt
O=C(C1=C(O)C(=O)N(c2nccs2)C1c1ccccc1)c1cc2ccccc2o1 (stereo not given),16.1,167.6*,-100.2,12.2*,5.2,1.9
Cc1ccc(C(=O)N/C(=C\c2ccc(-c3cccc([N+](=O)[O-])c3)o2)C(=O)NC(C)(C)C)cc1,-1.3,0.5,0.6,-0.6,nt,nt
CC(=O)c1cc(C#N)c(N2CCN(c3ccccc3)CC2)nc1C,nt,0.6,-17.1,nt,nt,nt
O=C1C2C3C=CC(C3)C2C(=O)N1c1ccc(N2CCN(c3ccccn3)CC2)c([N+](=O)[O-])c1 (stereo not given),8.6,1.9,-5.5,15.8*,8.7,20.5*
CCN(CC)c1ccc(NC(=O)COc2ccc(N(C)S(=O)(=O)c3cccs3)cc2)cc1,-1.1,2.1,-5.5,14.3*,0.7,27.7*
CC(C)c1ccc(/C=C2\Oc3c(ccc(O)c3CN3CCN(C)CC3)C2=O)cc1,2.0,47.4,-42.5,2.0,nt,nt
O=c1c(-c2nc3ccccc3s2)cccn1Cc1ccccc1,2.7,-0.5,5.3,0.6,nt,nt
CC(C)CSc1n[nH]c(=S)s1,0.5,-0.1,-0.1,0.8,nt,nt
O=C(Nc1ccccc1C(=O)O)c1cccc(NC(=O)c2ccccc2Br)c1,nt,-1.4,1.0,nt,nt,nt
CC1CCCC(C)N1C(=C(Cl)Cl)C(=C1SCCS1)[N+](=O)[O-] (stereo not given),0.2,26.5,-111.0,13.7*,9.5,55.1*
COc1ccc2c(c1)C(C)CC(C)(C)N2C(=O)NC1CCCCC1 (stereo not given),0.2,0.1,6.2,0.2,nt,nt
CCN(C1CCCCC1)S(=O)(=O)c1cc(C)ccc1OC,-1.3,-1.1,-12.2,22.4*,-1.6,34.8*
COc1ccc(CCn2c(-c3ccccc3)nc3c(c(=O)c4ccccc4n3C)c2=O)cc1,-0.4,nt,nt,0.8,nt,nt
O=S(=O)(NCCNc1ncc(C(F)(F)F)cc1Cl)C(F)(F)F,15.3,38.7,24.0,14.0*,21.1*,8.9
CN(c1ccc(OCc2nnc(-c3ccccc3)o2)cc1)S(=O)(=O)c1ccccc1,1.4,0.7,23.4,40.2*,1.6,36.8*
COc1ccc(S(=O)(=O)NC2CCCCC2)c(C)c1C,-2.0,-3.5,2.2,13.6*,-0.8,14.8*
S=C1CCC(c2ccc(Cl)cc2)=NN1c1ccccc1,-2.1,4.7,-3.3,16.1*,-1.7,9.0
Cc1nc(CNS(=O)(=O)c2ccccc2F)cs1,0.6,-1.5,35.5,0.3,nt,nt
SMILES,TRPN1 ag,CRFR2-BP ag,CRFR2-BP antag,TRPML3 ag,TRPN1 counter,TRPML3 ag conf
Cc1ccc(S(=O)(=O)n2nccc2-c2c(-c3ccc(Cl)cc3)noc2C)cc1,1.0,6.2,-15.2,81.8*,0.5,106.2*
O=c1oc2ccc(Cl)cc2nc1/C=C(\O)c1cccs1,2.9,11.1,-13.0,0.6,nt,nt
Cc1cc2c(cc1S(=O)(=O)N1CCN(c3ccccc3)CC1)OCCN2C,nt,3.3,11.8,nt,nt,nt
Cc1c(Br)c([N+](=O)[O-])nn1CC(=O)NC1CCCCCC1,nt,-2.1,4.4,nt,nt,nt
COc1ccc(N(C)S(=O)(=O)c2ccc(C)cc2)c([N+](=O)[O-])c1,-1.8,-0.4,8.5,35.5*,-0.6,42.0*
COc1ccccc1CCCNC(=O)C1CCC(=O)N(CCc2ccc(Cl)cc2)C1 (stereo not given),nt,-0.2,6.9,nt,nt,nt
CC(=O)Nc1ccc(S(=O)(=O)NCC(=O)OCC(=O)NCc2ccc3c(c2)OCO3)cc1,nt,-2.9,20.5,nt,nt,nt
CC(NC(=O)CCl)c1ccc(Cl)c(Cl)c1 (stereo not given),-0.9,-3.2,-22.0,0.3,nt,nt
O=[N+]([O-])c1ccc(/C=N/Nc2nc(NCc3ccccc3)nc(N3CCOCC3)n2)cc1,-0.3,0.3,5.2,-0.1,nt,nt
COc1ccc(N(CC(=O)N2CCCCC2)S(=O)(=O)c2ccccc2)c(OC)c1,1.0,-1.4,3.0,70.6*,1.5,120.9*
CCCOc1ccc(-c2c(C(=O)N/N=C(\C)c3ccco3)nnn2-c2nonc2N)cc1,nt,-0.6,-22.1,nt,nt,nt
CN(C)S(=O)(=O)c1ccc(NCC2COc3ccccc3O2)c([N+](=O)[O-])c1 (stereo not given),0.1,6.7,-30.8,1.7,nt,nt
CCOc1ccccc1N1CCN(C(=O)c2cccc(S(=O)(=O)N3CCOCC3)c2)CC1,nt,-3.9,6.8,nt,nt,nt
CCOc1ccc(S(=O)(=O)NC(C)(C)C)cc1-c1nc2c(C(C)(C)C)nn(C)c2c(=O)[nH]1,-0.7,-1.0,-83.3,24.1*,1.7,147.3*
Cc1cc(NC(=O)COC(=O)C(Cc2ccccc2)NC(=O)c2ccco2)no1 (stereo not given),5.2,152.6*,-66.1,18.1*,21.6*,23.8*
O=C(Nc1cccc(C(F)(F)F)c1)c1cc(S(=O)(=O)N2CCCCC2)ccc1N1CCOCC1,0.4,0.5,-7.7,0.4,nt,nt
CCOC(=O)C1CCN(C(=O)C(C)N(c2ccc(Oc3ccccc3)cc2)S(C)(=O)=O)CC1 (stereo not given),8.7,-0.2,24.4,21.8*,7.6,17.9*
Cc1ccc(S(=O)(=O)N2CCC(=O)N(C(COCc3ccc(C(F)(F)F)cc3)C(C)C)CC2)cc1 (stereo not given),0.7,3.5,-27.7,54.9*,0.3,77.4*
CCC1CCCCN1S(=O)(=O)c1ccccc1[N+](=O)[O-] (stereo not given),-0.7,-0.3,-5.7,21.6*,0.1,21.9*
